Measurements reported in ChEMBL document CHEMBL3808360, “Discovery of Potent Non-Nucleoside Inhibitors of Dengue Viral RNA-Dependent RNA Polymerase from a Fragment Hit Using Structure-Based Drug Design” (J Med Chem, 2016).
One block for each molecule: values may come before it. Calls of active or inactive are those of the source. The rule behind the calls is not given here.

Legend:
[1] = Dissociation constant, pKa of the compound; type: physicochemical
[2] = Inhibition of RdRp activity of Dengue virus 4 full length NS5 preincubated for 15 mins followed by RNA and NTP addition measured after 120 mins; design: species or system dengue virus type 4
Summary of the method: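 Reaction with 100 nM DENV4 full-length NS5 and 100 nM in vitro transcribed DENV4 mini-genome RNA template (575 nt, linked 5'-3' UTRs). NTPs: 20 µM each ATP, GTP and UTP plus 5 µM ATTO-CTP. Compound (two-fold series from 20 or 100 µM) preincubated with enzyme 15 min at room temperature. RNA/NTP mix added; run 120 min. Stopped with alkaline phosphatase stop buffer, 60 min. Fluorescence read at ex 422/em 566 nm. Duplicate wells; IC₅₀ from variable-slope sigmoidal fit.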

[3] = Lipophilicity, log D of the compound at pH 7.4; type: physicochemical; conditions: buffer
[4] = Binding affinity to Dengue virus 4 NS5 RdRp (274 to 900 residues) by ITC method; design: species or system dengue virus type 4
Summary of the method: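 DENV-4 RdRp (residues 274-900) at 30-50 µM in the cell, in 20 mM HEPES pH 7.0, 300 mM NaCl, 2 mM TCEP, DMSO matched to ligand. Ligand diluted from a 50 mM DMSO stock into the same buffer, typically 2.5 mM in the syringe. Run at 25°C: one 0.4 µl injection, then 15 × 2.6 µl. Heat of dilution into buffer subtracted.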

dengue virus type 2 [5] = experiment: Antiviral activity against Dengue virus 2 MY97-10340 infected in human A549 cells assessed as reduction in DENV envelope protein level after 48 hrs; type: functional, organism-based; conditions: MY97-10340, A549, 48 h
Summary of the method: (§1)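 A549 cells (~7×10^3/well) seeded in Ham's F-12K with 2% FBS, 1 mM L-glutamine and 1% penicillin-streptomycin, held overnight at 37°C, 5% CO₂. Infected at 24 h post-seeding (DENV1 MOI 0.5, DENV2 MOI 0.3, DENV3 MOI 1, DENV4 MOI 0.5). Compound added at once as a 10-point, 3-fold series, 0.5% DMSO final. Fixed at 48 h with 4% paraformaldehyde. Stained with Dylight 488-4G2 anti-envelope antibody and DRAQ5 nuclear stain. Envelope protein quantified by high-content imaging; EC₅₀ calculated.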

[6] = Binding affinity to biotinylated Dengue virus 4 NS5 RdRp by surface plasmon resonance analysis; design: species or system dengue virus type 4
Summary of the method: (§2)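 Blank reference cell. Compound run as a 7-point 2-fold series, typically from 200 µM, with zero-concentration subtraction. Flow 30 µL/min, 45 s contact, 60-600 s dissociation, run from low to high concentration.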

dengue virus type 4 [7] = experiment: Antiviral activity against Dengue virus 4 MY01-22713 infected in human A549 cells assessed as reduction in DENV envelope protein level after 48 hrs; type: functional, organism-based; conditions: MY01-22713, A549, 48 h; summary of the method: as §1
dengue virus type 3 [8] = experiment: Antiviral activity against Dengue virus 3 MY05-34640 infected in human A549 cells assessed as reduction in DENV envelope protein level after 48 hrs; type: functional, organism-based; conditions: MY05-34640, A549, 48 h; summary of the method: as §1
dengue virus type 1 [9] = experiment: Antiviral activity against Dengue virus 1 MY97-10245 infected in human A549 cells assessed as reduction in DENV envelope protein level after 48 hrs; type: functional, organism-based; conditions: MY97-10245, A549, 48 h; summary of the method: as §1
[10] = Inhibition of RdRp activity of Dengue virus 1 NS5 preincubated for 15 mins followed by RNA and NTP addition measured after 120 mins; design: species or system dengue virus type 1
[11] = Inhibition of RdRp activity of Dengue virus 2 NS5 preincubated for 15 mins followed by RNA and NTP addition measured after 120 mins; design: species or system dengue virus type 2
[12] = Inhibition of RdRp activity of Dengue virus 3 NS5 preincubated for 15 mins followed by RNA and NTP addition measured after 120 mins; design: species or system dengue virus type 3
[13] = Apparent permeability across apical to basolateral side in human Caco2 cells at pH 7.4; type: ADME, cell-based; conditions: Caco-2, pH 7.4
Summary of the method: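 Apical-to-basal Caco-2 permeability measured at pH 7.4.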

dengue virus type 2 [14] = experiment: Antiviral activity against Dengue virus 2 MY97-10340 infected in human A549 cells assessed as reduction in DENV envelope protein level up to 50 uM after 48 hrs; type: functional, organism-based; summary of the method: as §1
dengue virus type 4 [15] = experiment: Antiviral activity against Dengue virus 4 MY01-22713 infected in human A549 cells assessed as reduction in DENV envelope protein level up to 50 uM after 48 hrs; type: functional, organism-based; summary of the method: as §1
dengue virus type 1 [16] = experiment: Antiviral activity against Dengue virus 1 MY97-10245 infected in human A549 cells assessed as reduction in DENV envelope protein level up to 50 uM after 48 hrs; type: functional, organism-based; summary of the method: as §1
dengue virus type 3 [17] = experiment: Antiviral activity against Dengue virus 3 MY05-34640 infected in human A549 cells assessed as reduction in DENV envelope protein level up to 50 uM after 48 hrs; type: functional, organism-based; summary of the method: as §1
[18] = Inhibition of RdRp activity of Dengue virus 3 NS5; design: species or system dengue virus type 3
[19] = Binding affinity to Dengue virus 3 NS5 RdRp by surface plasmon resonance analysis; design: species or system dengue virus type 3; summary of the method: as §2
[20] = Cytotoxicity against human HepG2 cells; type: cell-based
[21] = Binding affinity to N-terminal AviTag Dengue virus 3 NS5 RdRp (263 to 900 residues) expressed in Escherichia coli BL21 cells by surface plasmon resonance analysis; design: species or system dengue virus type 3; summary of the method: as §2
[22] = Inhibition of RdRp activity of Dengue virus 4 of NS5 preincubated with enzyme followed by RNA and NTP addition; design: species or system dengue virus type 4

pKa [1]: 4.8
IC50 [2]: 2.5 µM
logD [3]: 0.78
Structure (SMILES): COc1cc(C)c(S(=O)(=O)NC(C)=O)cc1-c1ccc(C#CCO)s1

IC50 [2]: 15 µM
Structure (SMILES): O=C(O)Cc1cc(CC(=O)O)cc(-c2cccs2)c1
Kd [4]: 28 µM

EC50 (dengue virus type 2 [5]): 13 µM
EC50 (dengue virus type 4 [7]): 7 µM
pKa [1]: 3.8
IC50 [2]: 0.14 µM
EC50 (dengue virus type 3 [8]): 5.5 µM
logD [3]: 0.9
EC50 (dengue virus type 1 [9]): 6.8 µM
Structure (SMILES): COc1cccc(S(=O)(=O)NC(=O)c2cc(-c3ccc(C#CCO)s3)c(Cl)cc2OC)c1
Kd [6]: 0.01 µM

IC50 [2]: 39 µM
Structure (SMILES): O=C(O)Cc1cc(CC(=O)O)cc(-c2ccc(Br)s2)c1
Kd [4]: 46 µM

IC50 [2]: 177 µM
Structure (SMILES): O=C(O)Cc1cc(CC(=O)O)cc(-c2ccccc2)c1
Kd [4]: 154 µM

IC50 [2]: 141 µM
Structure (SMILES): O=C(O)Cc1cc(CC(=O)O)cc(-c2cccc(Cl)c2)c1

IC50 [10]: 0.3 µM
IC50 [11]: 2.2 µM
IC50 [12]: 0.5 µM
Papp A→B [13]: 0.51 ×10⁻⁶ cm/s
Structure (SMILES): O=C(O)Cc1cc(CC(=O)O)cc(-c2ccc(C#CCO)s2)c1

IC50 [2]: 29 µM
Structure (SMILES): O=C(O)Cc1cc(CC(=O)O)cc(-c2ccc(C#CCCO)s2)c1
Kd [4]: 34 µM

pKa [1]: 4.2
IC50 [2]: 2.3 µM
logD [3]: 0.79
Structure (SMILES): COc1ccc(C(=O)O)cc1-c1ccc(C#CCO)s1
Kd [6]: 1.7 µM
Kd [4]: 3.8 µM

Structure (SMILES): O=C(O)Cc1cc(CC(=O)O)cc(-c2ccc(Cl)s2)c1
Kd [4]: 33 µM

pKa [1]: 4.2
IC50 [2]: 0.53 µM
logD [3]: 1.2
Structure (SMILES): COc1cc(C)c(C(=O)O)cc1-c1ccc(C#CCO)s1
Activity (dengue virus type 2 [14]): inactive
Activity (dengue virus type 4 [15]): inactive
Activity (dengue virus type 1 [16]): inactive
Kd [6]: 0.11 µM
Kd [4]: 1.6 µM
Activity (dengue virus type 3 [17]): inactive

IC50 [18]: 769 µM
Structure (SMILES): O=C(O)Cc1ccc(O)c(-c2ccccc2)c1
Kd [19]: 200 µM

pKa [1]: 5.5
IC50 [2]: 3.2 µM
logD [3]: 1.9
Structure (SMILES): COc1cc(C)c(-c2noc(=O)[nH]2)cc1-c1ccc(C#CCO)s1

Papp A→B [13]: 1.39 ×10⁻⁶ cm/s
IC50 [2]: 2.4 µM
Structure (SMILES): COc1ccc(-c2nnn[nH]2)cc1-c1ccc(C#CCO)s1

EC50 (dengue virus type 2 [5]): > 50 µM
EC50 (dengue virus type 4 [7]): > 50 µM
pKa [1]: 4
Papp A→B [13]: 0.5 ×10⁻⁶ cm/s
IC50 [2]: 0.34 µM
EC50 (dengue virus type 3 [8]): > 50 µM
logD [3]: 0.8
EC50 (dengue virus type 1 [9]): > 50 µM
Structure (SMILES): COc1cc(C)c(C(=O)NS(C)(=O)=O)cc1-c1ccc(C#CCO)s1
Activity (dengue virus type 2 [14]): inactive
Activity (dengue virus type 4 [15]): inactive
Activity (dengue virus type 1 [16]): inactive
Kd [6]: 0.12 µM
Kd [4]: 2 µM
Activity (dengue virus type 3 [17]): inactive

IC50 [10]: 0.068 µM
EC50 (dengue virus type 2 [5]): 2.3 µM
IC50 [11]: 0.11 µM
EC50 (dengue virus type 4 [7]): 1.8 µM
IC50 [12]: 0.048 µM
pKa [1]: 4.7
Papp A→B [13]: 3.91 ×10⁻⁶ cm/s
EC50 (dengue virus type 3 [8]): 1.8 µM
logD [3]: 1.6
EC50 (dengue virus type 1 [9]): 1.8 µM
Structure (SMILES): COc1cccc(S(=O)(=O)NC(=O)c2cc(-c3ccc(C#CCO)s3)c(OC)cc2OC)c1
Kd [6]: 0.07 µM
CC50 [20]: > 50 µM

IC50 [2]: 211 µM
Structure (SMILES): O=C(O)Cc1cc(CC(=O)O)cc(-c2ccco2)c1
Kd [4]: 552 µM

pKa [1]: 6.6
IC50 [2]: 44 µM
logD [3]: 3.6
Structure (SMILES): COc1cc(C)c(-c2ncc[nH]2)cc1-c1ccc(C#CCO)s1

IC50 [2]: 96 µM
Structure (SMILES): Cc1ccc(-c2cc(CC(=O)O)cc(CC(=O)O)c2)s1

IC50 [2]: 192 µM
Structure (SMILES): O=C(O)Cc1cc(CC(=O)O)cc(-c2ccccc2Cl)c1

Papp A→B [13]: 2.73 ×10⁻⁶ cm/s
IC50 [2]: 7.5 µM
Structure (SMILES): COc1ccc(CC(=O)O)cc1-c1ccc(C#CCO)s1
Kd [6]: 2.2 µM
Kd [4]: 14 µM

IC50 [2]: 199 µM
Structure (SMILES): N#Cc1ccc(-c2cc(CC(=O)O)cc(CC(=O)O)c2)s1
Kd [4]: 134 µM

IC50 [2]: 62 µM
Structure (SMILES): O=C(O)Cc1cc(CC(=O)O)cc(-c2ccc(Cl)cc2)c1

EC50 (dengue virus type 2 [5]): 37 µM
EC50 (dengue virus type 4 [7]): 14 µM
pKa [1]: 4.8
Papp A→B [13]: 10.8 ×10⁻⁶ cm/s
IC50 [2]: 0.25 µM
EC50 (dengue virus type 3 [8]): 7.3 µM
logD [3]: 1.5
EC50 (dengue virus type 1 [9]): 15 µM
Structure (SMILES): COc1cc(OC)c(-c2ccc(C#CCO)s2)cc1C(=O)NS(=O)(=O)c1ccccc1
Kd [6]: 0.09 µM

IC50 [22]: 734 µM
Structure (SMILES): COc1ccc(CC(=O)O)cc1-c1ccccc1
Kd [21]: 613 µM

EC50 (dengue virus type 2 [5]): 34 µM
EC50 (dengue virus type 4 [7]): 41 µM
pKa [1]: 3.8
Papp A→B [13]: 0.5 ×10⁻⁶ cm/s
IC50 [2]: 0.17 µM
EC50 (dengue virus type 3 [8]): 18 µM
logD [3]: 1.7
EC50 (dengue virus type 1 [9]): 31 µM
Structure (SMILES): COc1cc(C)c(C(=O)NS(=O)(=O)c2ccccc2)cc1-c1ccc(C#CCO)s1
